Screening data (PubChem BioAssay)
RGS4 act: RGS4 potentiation or activation. HEK293 M3R/inducible RGS4, carbachol calcium flux Fluo4; hits give low values. B-score at 10 µM. 0.92% of 310,000 active;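 active = B-score of the integrated calcium signal more than 4 SD below the library mean, with starting fluorescence not abnormally high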;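 note: negative B-score means reduced calcium response which marks RGS4 activation or potentiation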
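test system = M3R-expressing HEK293 line, RGS4 induced by doxycycline | probe or stimulus = carbachol at ECmax as muscarinic agonist stimulus | timing = dye loading 30 min 37 °C, buffer rest 30 min RT | signal = calcium dye Fluo4 fluorescence | evaluation = B score from integrated fluorescence ratio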
RGS4 inh: human RGS4 inhibition; B-score at 10 µM; HEK293 M3R/RGS4 inducible, Fluo-4 calcium flux; hits give high values; triggered by carbachol at its EC20; 0.45% of 310,000 active; P49798;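 active = B-score, a plate-corrected calcium signal, over three deviations above library mean, with baseline fluorescence within five deviations of library mean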;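 note: RGS4 expression induced by doxycycline in cells with stable M3 receptor; B-score is computed from the integrated fluorescence ratio over baseline after carbachol; higher B-score means a larger calcium signal and so more RGS4 inhibition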
Target sequence (P49798 whole entry, looked up): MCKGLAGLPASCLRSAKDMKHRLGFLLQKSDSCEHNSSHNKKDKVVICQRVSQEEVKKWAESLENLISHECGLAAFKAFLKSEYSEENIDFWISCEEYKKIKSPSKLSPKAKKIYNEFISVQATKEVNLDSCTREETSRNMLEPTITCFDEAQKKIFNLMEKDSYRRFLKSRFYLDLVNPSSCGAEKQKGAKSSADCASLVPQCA
MrgX1 ag: agonists of human MrgX1 receptor; AID 588627; Q96LB2; MrgX1-HEK293 cells, Fluo-4 calcium fluorescence, agonist mode; hits give high values; 0.44% of 310,000 active; B-score at 10 µM;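 active = calcium response B-score plate-corrected fluorescence ratio at least 3 library SD, with starting fluorescence B-score inside 5 SD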
Target sequence (Q96LB2 whole entry, looked up): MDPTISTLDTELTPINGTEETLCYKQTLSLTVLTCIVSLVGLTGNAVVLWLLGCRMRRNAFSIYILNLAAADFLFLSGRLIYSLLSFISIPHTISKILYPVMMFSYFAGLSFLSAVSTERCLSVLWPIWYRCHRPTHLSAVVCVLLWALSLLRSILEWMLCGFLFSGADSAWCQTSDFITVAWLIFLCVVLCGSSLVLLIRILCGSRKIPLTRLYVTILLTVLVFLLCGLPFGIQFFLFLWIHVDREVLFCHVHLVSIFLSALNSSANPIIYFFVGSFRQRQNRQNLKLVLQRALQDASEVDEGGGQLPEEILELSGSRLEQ
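Test system: Stable human MrgX1 HEK293 cell line | Schedule: Overnight plating before 1 h dye loading | Read-out basis: Baseline-normalised fluorescence change ratio, B-scored | Detection: Kinetic calcium dye fluorescence, Fluo-4 NW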
MrgX1 antagonist: antagonists of human MrgX1 receptor; Q96LB2; MRGX1-HEK293 calcium flux, Fluo-4, BAM8-22 antagonism; hits give low values; B-score at 10 µM; 1.3% of 310,000 active; AID 588676;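 active = calcium-response B-score plate-corrected more than 3 library SD below zero, starting fluorescence within 5 deviations, no agonist response on first addition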;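 note: peak minus trough fluorescence over baseline after final BAM8-22 challenge near maximal dose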
MrgX1 PAM: allosterically activates human MrgX1 receptor signaling; Q96LB2; MrgX1-HEK293, Fluo-4 calcium flux, FDSS; hits give high values; B-score at 10 µM; 0.63% of 310,000 active; AID 588675;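 active = plate-corrected calcium response at least 3 library SD above typical, normal starting fluorescence, not activating the receptor alone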;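 note: compound read alongside a low EC10 to EC30 dose of BAM8-22 agonist; peak minus trough fluorescence over baseline measured at the second addition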
RGS4 inh valid: RGS4 inhibitor validation | shares compounds with RGS4 inh | AID 492999 | 65% of 1,700 active | calcium response, % at 10 µM | HEK293 M3R/RGS4, carbachol calcium Fluo-4 fluorescence; carbachol added at its EC20; 0 = buffer wells, 100 = carbachol control;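 active = duplicate-averaged calcium response above the buffer-only control mean plus 5 SD of those controls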;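 note: integrated fluorescence ratio F max minus min over baseline F0; higher response in RGS4-induced cells means RGS4 inhibition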
M3R Ca ctr: counter-screen for RGS4 inhibitors: effect in non-induced cells. shares compounds with RGS4 inh. HEK293 M3R non-induced, carbachol calcium Fluo-4; submaximal (EC20) carbachol stimulus; buffer wells 0%, carbachol control wells 100%. activity (percent), % at 10 µM. 20% of 1,900 active; call rule not given here;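 note: RGS4 induction absent so cells express M3R without RGS4; higher means more calcium signal and flags a non-specific hit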
M3R basal Ca ctr: signal in non-induced cells without carbachol, RGS4 inhibitor counter-screen; shares compounds with RGS4 inh; HEK293 M3R/RGS4 non-induced, Fluo-4 calcium, no carbachol; normalised: buffer wells 0%, carbachol wells 100%; calcium response (agonist-mode artifact), % at 10 µM; 22% of 1,900 active;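 active = duplicate-averaged calcium rise in uninduced cells above buffer wells' mean plus 5 SD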
Numbers stand for hits; - = inactive; . = no result shown. Sampled rows, rich in hits. Any-hit rate of the full collection: about 3.5%.

SMILES	RGS4 act	RGS4 inh	MrgX1 ag	MrgX1 antagonist	MrgX1 PAM	RGS4 inh valid	M3R Ca ctr	M3R basal Ca ctr
COc1ccc2cc(C3C(C#N)=C(N)OC(C)=C3C(C)=O)c(Cl)nc2c1 (stereo not drawn)	-	5.6	-	-	-	32%	-	-
N=C(N)SCc1ccc(O)c([N+](=O)[O-])c1	-	-	-	-	-	.	.	.
Cc1cccc(NC(=O)C2CCN(S(=O)(=O)c3ccc4c(c3)NC(=O)CO4)CC2)c1	-	-	-	-	-	.	.	.
Cc1nc2c([nH]c3ccccc32)c(=O)n1N	-	-	-	-	-	.	.	.
CC(C)(C)NC(=O)NC(=O)CN1c2cccc3cccc(c23)S1(=O)=O	-	-	-	-	-	.	.	.
CCC(C)NC(=O)C1CCN(S(=O)(=O)c2ccc(OC)cc2)CC1 (stereo not drawn)	-	-	-	-	-	.	.	.
CSc1nc(C=Nc2ccccc2Cl)c(O)n1Cc1cccc(Cl)c1	-	-	-	-	-	.	.	.
CC(Cc1cccs1)NC(=O)Nc1cccc(Cl)c1 (stereo not drawn)	-	-	-	-	-	.	.	.
O=C(Oc1ccccc1)c1cccnc1Oc1ccccc1	-	5	-	-	-	-	-	-
CCOc1ccc(C(=O)CCN2CCCCCC2)cc1	-	11.5	-	-	-	-	-	20.5%
COc1cc(C2C(C#N)=C(N)Oc3cc(O)ccc32)cc2c1OCO2 (stereo not drawn)	-	12	-	-	-	29%	-	-
C#CCOCCOCCOCCNc1nc(N2CCN(C(=O)CCCCCCCCCCNC(=O)[C@@H](CCC(=O)O)n3cc(CCCCCN)nn3)CC2)nc(N2CCN(C(=O)CCCCCCCCCCNC(=O)[C@H]([C@@H](C)CC)n3cc(CCCCCN)nn3)CC2)n1	.	.	-	-	-	.	.	.
Cc1cc2cc(C)c(NCCNC(=O)c3cccc(F)c3)nc2cc1C	-	5.3	-	-	-	-	-	-
Clc1ccc(Sc2cc(N3CCOCC3)nc(-c3ccccc3)n2)cc1	-	7.7	-	-	-	14%	-	-
O=C(Nc1ccc2c(c1)OCCO2)c1cccnc1Oc1ccc(Cl)cc1	-	-	-	-	-	-	-	-
COc1ccc(C2C(C#N)=C(N)Oc3cc(O)ccc32)cc1C (stereo not drawn)	-	-	-	-	-	.	31%	21%
Nc1cc(C(=O)O)ccc1Sc1ccccc1C(=O)O	-	-	-	-	-	.	.	.
Cc1ccc(S(=O)(=O)N2CCCCC2)cc1NC(=O)COc1ccccc1F	-	-	-	-	-	.	.	.
Cc1ccc(C)c(CSc2nc3[nH]ncc3c(=O)[nH]2)c1	-	-	-	-	-	.	.	.
NC(=O)CC(NC(=O)Cc1ccc(Cl)cc1)c1ccc(NC2CCCCCCC2)c([N+](=O)[O-])c1 (stereo not drawn)	-	4.68	-	-	-	11.0%	-	-
Cc1c(NC(=O)Nc2cc(Cl)ccc2Cl)c(=O)n(-c2ccccc2)n1C	-	-	-	-	-	.	.	.
Cc1ccsc1/C=N/NC(=S)NCCc1ccccc1	-	8.6	-	-	-	18%	-	-
OCCNc1ncnc2c1c(-c1ccccc1)c(-c1ccccc1)n2Cc1ccco1	-	-	-	-	-	.	.	.
CC1CCCCN1CCCNC(=O)c1ccc(NC(=O)C2=CSCCO2)cc1 (stereo not drawn)	-	-	-	-	-	.	.	.
CCc1ccc(S(=O)(=O)Nc2ccc(O)c3ccccc23)cc1	-	4.7	-	-	-	10%	-	-
SMILES	RGS4 act	RGS4 inh	MrgX1 ag	MrgX1 antagonist	MrgX1 PAM	RGS4 inh valid	M3R Ca ctr	M3R basal Ca ctr
Cc1ccc(N=Nc2c(N)n[nH]c2N)cc1	-	-	-	-	-	.	.	.
COc1ccc(OCC(=O)N/N=C2\CCc3ccccc32)cc1	-	-	-	-	-	.	.	.
Nc1nc(Nc2ccc(Cl)cc2)nc2ccccc12	-	22	-	-	-	-	-	-
CC(=O)Nc1ccc(Nc2cc(C)nc3c(-c4ccccc4)c(C)nn23)cc1	-	8.6	-	-	-	13%	-	-
O=C(CCN1CCOCC1)c1ccc(Br)cc1	-	8.4	-	-	-	29%	-	16%
Cc1csc(NC(=O)C2=NN(c3ccccc3)C(=O)CC2)n1	-	-	-	-	-	.	.	.
N#Cc1c(NC(=O)CSc2ncn[nH]2)sc2c1CCCC2	-	5.1	-	-	-	8.5%	-	-
O=C(NCc1cccc(F)c1)C1CCC(=O)N(CC2CCCCC2)C1 (stereo not drawn)	-	-	-	-	-	.	.	.
C/C(=N\NC(=S)NCc1ccccc1)c1ccccc1	-	-	-	-	-	.	.	.
O=C(Nc1ccc2nc3n(c(=O)c2c1)CCCCC3)C(=O)N1CCN(c2ccccc2F)CC1	-	-	-	-	-	.	.	.
O=C(CN(Cc1ccc(Cl)c(Cl)c1)S(=O)(=O)c1ccccc1)N/N=C\c1ccc2c(c1)OCO2	-	6.7	-	-	-	18%	-	-
Cc1[nH]n(-c2ncc(-c3ccccc3)s2)c(=O)c1C(c1ccc(Br)cc1)C(C#N)C#N (stereo not drawn)	-	16	-	-6.8	-	50%	-	51%
CCn1c(SCC(=O)OC2CCCCC2)nc2ccccc2c1=O	-	5.5	-	-	-	14%	-	-
Cc1ccc(-c2[nH]nc(N)c2N=Nc2ccccc2C)cc1	-	10.5	-	-	-	-	-	-
O=C(COC(=O)c1ncc(Cl)c(Cl)c1Cl)NC1CCCCCC1	-	-	-	-	-	.	.	.
CN(C)CCOC(c1ccccc1)c1ccccc1	-	-	-	-	-	.	.	.
C=CCn1nc([N+](=O)[O-])nc1Sc1cccc2cccnc12	-	6.15	-	-	-	30.5%	-	-
CC1CCCN(CCCNC(=O)c2ccc(N3CCCC3=O)cc2)C1 (stereo not drawn)	-	-	-	-	-	.	.	.
O=c1[nH]c(NCCCO)nc2c1C1(CCCC1)Cc1ccccc1-2	-	7.3	-	-	-	31%	-	30%
O=Nc1c(O)n(Cc2ccc(Cl)c(Cl)c2)c2ccccc12	-	15	-	-	-	16%	39%	-
Cn1c(OCc2ccco2)nc2c1c(=O)n(Cc1ccc(Cl)c(Cl)c1)c(=O)n2C	-	5.9	-	-	-	6.5%	-	-
O=C(CC1Nc2cccc3cccc(c23)NC1=O)Nc1ccc(F)cc1 (stereo not drawn)	-	5.3	-	-	-	34%	-	-
COc1ccc(-c2cc(C(F)(F)F)n3nc(C(=O)NCc4ccco4)cc3n2)cc1OC	-	8.2	-	-	-	10%	-	10%
O=C(CC1Nc2ccccc2NC1=O)Nc1cc(Cl)cc(Cl)c1 (stereo not drawn)	-	15	-	-	-	24%	-	18%
